DDE Tn6 FP inh: disrupts Tn6 cyclic peptide binding to fibrin D-Dimer-E complex; P02675; Fibrin DD(E) TRITC-Tn6 fluorescence polarization displacement; inhibition, % at 8.3 µM; 370,000 compounds, 0.21% hits; AID 720509;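 active = inhibition above a per-campaign cutoff: mean of compounds within control limits plus 3 SD, cut at about 15% in these data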;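 note: 0% = median of all compound wells on the plate and 100% = blocking peptide control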
PLCg1 inh: PLC-gamma1 (human) inhibition, primary screen | 370,000 compounds, 0.84% hits | inhibition, % at 12.2 µM | P19174 | purified PLC-gamma1, fluorogenic substrate, fluorescence; in the data active = inhibition above about 9.5%
FID counter: displaces DNA intercalator in HCV helicase counter-screen. DNA fluorescent intercalator displacement, fluorescence. inhibition, % at 7.9 µM. 290,000 compounds, 0.17% hits; in the data active = inhibition above about 37%;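 note: 0% = vehicle and 100% = reference compound; higher means more ethidium bromide displaced from hairpin DNA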
PLCb3 inh: blocks human PLC-beta3 enzyme activity; 370,000 compounds, 0.18% hits; Q01970; inhibition, % at 12.2 µM; AID 720704; Purified PLC-beta3, fluorogenic substrate, fluorescence;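 note: 0% = median of compound wells on plate and 100% = full blocker control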
Target sequence (Q01970 whole entry, looked up): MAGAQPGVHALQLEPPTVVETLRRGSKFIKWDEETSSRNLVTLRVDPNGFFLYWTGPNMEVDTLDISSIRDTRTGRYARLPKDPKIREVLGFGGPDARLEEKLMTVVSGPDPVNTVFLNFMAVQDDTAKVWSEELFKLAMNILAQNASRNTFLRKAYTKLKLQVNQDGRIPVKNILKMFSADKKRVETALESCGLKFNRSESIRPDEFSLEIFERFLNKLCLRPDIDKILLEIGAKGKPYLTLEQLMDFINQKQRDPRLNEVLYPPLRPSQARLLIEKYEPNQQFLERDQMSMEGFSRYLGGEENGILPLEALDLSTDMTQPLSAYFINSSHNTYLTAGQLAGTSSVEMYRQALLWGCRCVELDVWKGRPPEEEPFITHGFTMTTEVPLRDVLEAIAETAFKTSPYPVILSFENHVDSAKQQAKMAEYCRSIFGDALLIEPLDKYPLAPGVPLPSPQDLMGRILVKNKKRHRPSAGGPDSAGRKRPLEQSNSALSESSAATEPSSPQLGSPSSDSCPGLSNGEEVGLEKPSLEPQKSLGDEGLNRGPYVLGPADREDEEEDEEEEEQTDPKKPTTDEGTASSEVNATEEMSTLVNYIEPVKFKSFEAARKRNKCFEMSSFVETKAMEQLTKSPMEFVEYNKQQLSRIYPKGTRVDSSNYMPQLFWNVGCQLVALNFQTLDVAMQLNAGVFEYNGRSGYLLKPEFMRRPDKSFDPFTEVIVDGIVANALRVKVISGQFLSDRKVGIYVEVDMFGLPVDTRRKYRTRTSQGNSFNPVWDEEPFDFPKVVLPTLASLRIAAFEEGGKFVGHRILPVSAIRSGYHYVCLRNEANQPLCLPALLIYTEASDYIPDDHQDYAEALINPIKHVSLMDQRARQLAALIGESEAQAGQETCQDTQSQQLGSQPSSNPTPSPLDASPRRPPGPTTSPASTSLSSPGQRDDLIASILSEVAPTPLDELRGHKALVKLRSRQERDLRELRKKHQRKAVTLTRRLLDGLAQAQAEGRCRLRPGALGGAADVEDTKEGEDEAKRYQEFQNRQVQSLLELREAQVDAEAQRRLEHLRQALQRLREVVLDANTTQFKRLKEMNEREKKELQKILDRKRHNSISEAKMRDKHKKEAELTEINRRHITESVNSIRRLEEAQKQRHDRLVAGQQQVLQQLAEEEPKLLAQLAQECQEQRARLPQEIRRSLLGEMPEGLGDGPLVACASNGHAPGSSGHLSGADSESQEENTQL
DDE Tn7 FP inh: DD(E)-Tn7 binding inhibition, primary FP screen; FP displacement of FITC-Tn7 peptide from fibrin DD(E); 0% = median of compound wells per plate; inhibition, % at 8.3 µM; 370,000 compounds, 0.13% hits; P02675; AID 720508;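 active = inhibition above the mean of compounds falling within the control limits plus 3 SD of them, cut at about 14% in these data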;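 note: 0% = plate median of compound wells and 100% = 10 µM Aha-Tn7 peptide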
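Assay system: Fibrin-DD(E) protein isolated from polymerized human fibrin clots; read-out basis: percent inhibition; medium: Tris/NaCl/CaCl2 buffer, pH 7.8; signal: FP measurement; incubation: 10 min plus 3 h, room temperature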
PLCgamma1 ctr: counter-screen for PLC-beta3 inhibitors: inhibitors of human PLC-gamma1. inhibition, % at 12.3 µM. shares compounds with PLCg1 inh. 3,300 compounds, 3.1% hits. AID 743258. purified PLC-gamma1, fluorogenic substrate, fluorescence; in the data active = inhibition above about 9.5%
PLCbeta3 conf: human PLC-beta3 inhibition, confirmation | 3,300 compounds, 1% hits | inhibition, % at 12.3 µM | purified PLC-beta3, fluorogenic substrate fluorescence | shares compounds with PLCg1 inh | AID 743261
Active calls of the source: *; . = no result shown. The list is not random: actives were taken first. Their share in the collection is about 1.4%. Cut-off read from the data, not from the text of the source, unless noted: active = inhibition above about 11%; inactive = the rest.

SMILES	DDE Tn6 FP inh	PLCg1 inh	FID counter	PLCb3 inh	DDE Tn7 FP inh	PLCgamma1 ctr	PLCbeta3 conf
CN(C)CCOC(=O)C12CC3(C)CC(C)(CC(C)(C3)C1)C2	-7	2	8	2	7	.	.
CC(C)C(NC(=O)c1ccc(C(C)(C)C)cc1)C(=O)NC1=NCCS1 (configuration not stated)	8	1	-30	1	-8	.	.
CCOC(=O)c1ccc(NC(=O)CCc2nc(-c3cccc(C)c3)no2)cc1	-3	6	-7	4	0	.	.
O=C(O)c1ccc(NS(=O)(=O)c2cc(Cl)ccc2Cl)cc1	2	3	2	0	-2	.	.
COc1ccc(NC(=O)c2cc3ccccc3cc2OC)cc1OC	10	-10	-31	-20	1	.	.
COc1ccc(Cn2nnnc2C(C(C)C)N2CCN(c3ccccc3OC)CC2)cc1 (configuration not stated)	6	11*	-24	6	-10	1	3
CCOC(=O)N1C(=O)C2(CCCCC2)N(c2ccccc2Cl)C1=S	2	11*	-21	2	-2	-2	1
OCCCc1nc2ccccc2n1CCCCOc1ccccc1	2	11*	-21	-2	0	-3	-5
CC(C)CN(C(=O)COC(=O)Cc1n[nH]c(=O)c2ccccc12)C1CCS(=O)(=O)C1 (configuration not stated)	0	12*	-3	2	-3	-7	-2
Cc1onc(-c2c(F)cccc2Cl)c1C(=O)Nc1nc2c(s1)CCCC2	0	-10	-18	-18	2	.	.
CC1(C)N=C(N)N=C(N)N1c1ccccc1	0	2	-1	6	6	.	.
CSc1nc(NC(C)(C)C)nc(N2CCOCC2)n1	-3	2	-12	4	-2	.	.
Cc1ccc(C)c(S(=O)(=O)c2c(C)cc(C)nc2Cl)c1	-7	-2	-18	-5	5	.	.
COc1cc(NC(=O)Nc2cccc3cccnc23)cc(OC)c1OC	-6	15*	-33	2	0	-5	-2
Cc1ccc(NS(=O)(=O)c2ccc3c(c2)CCN3C(=O)CCC(=O)O)cc1Cl	4	2	-18	-6	4	.	.
Cn1nnnc1SCC(=O)N1CCOCC1	-4	-2	-3	1	9	.	.
CC(CCc1ccccc1)NC(=O)c1cccs1 (configuration not stated)	-2	4	-4	12*	6	-2	1
CC(=O)NC1C(OCCOc2ccc(Cl)cc2Cl)OC(COC(C)=O)C(OC(C)=O)C1OC(C)=O (configuration not stated)	-2	10*	-30	4	-4	-4	-1
COc1ccc(C(C)c2cc3c(cc2OCC(=O)O)OCO3)cc1 (configuration not stated)	5	4	.	21*	-1	-1	0
O=C(CCc1ccccc1)Nc1nnc(-c2cccs2)o1	2	0	-6	1	-7	.	.
O=C1C=C[C@H]2CC[C@@H](O)[C@@H]1[C@@H]2Sc1ccccc1	10	10*	.	-2	8	3	-1
Cc1ccc(Sc2nc3c(c(=O)[nH]c(=O)n3C)n2CCc2ccccc2)cc1	7	5	-5	13*	-3	-2	-2
CCOC(=O)N1CCN(C(=O)c2ccc(CS(=O)Cc3ccccc3Cl)o2)CC1 (configuration not stated)	-4	9.9*	-44	-6	-6	-2	3
O=C(O)c1ccc2c(c1)C(=O)/C(=C\c1ccco1)C2=O	10	36*	-1	5	-6	23*	-9
COC(=O)C1=C(C)N(Cc2ccccc2C(F)(F)F)C(=NCc2ccc3c(c2)OCO3)NC1c1cccc(F)c1 (configuration not stated)	-10	1	.	1	-5	.	.
CCOc1ccc(CCNC(=O)COC(=O)c2oc3ccccc3c2COC)cc1OCC	-6	14*	.	-5	2	5	2
O=C(COC(=O)c1ccc([N+](=O)[O-])cc1)NC1CCCC1	-9	0	0	1	-3	.	.
O=C(NCc1n[nH]c(=S)n1-c1cccc(C(F)(F)F)c1)c1ccc(S(=O)(=O)N2CCCCC2)cc1	-3	12*	-39	3	-9	1	-4
